# Source: the array DNA melting data of Ke et al. (doi:10.1101/2024.01.08.574731)
# Assays:
# [1] = folding enthalpy; higher = less favourable; fluorescence melt of hairpins on a sequencing array, two-state fit; conditions: sodium 0.088 M
# In short: (§1)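 In 50 mM Na-HEPES pH 8.0 containing 25 mM NaCl, hairpins from the library on a sequenced MiSeq flow cell were imaged for Cy3 fluorescence at 2.5 °C steps up to 60 °C, with Cy3 and quencher oligos annealed. After normalisation to pre-quench Cy3 and to control constructs, two-state fits with bootstrapping gave melting temperature and folding enthalpy. Four replicates were combined by inverse-variance weighting, and fitted temperatures were shifted up by 9.35 °C to match UV melts.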
# [2] = melting temperature; fluorescence melt of hairpins on a sequencing array, two-state fit, raised by 9.35 °C to match UV melts; conditions: sodium 0.088 M
# In short: as §1
Sequence,folding enthalpy [1] [kcal/mol],Tm [2] [°C]
GGTGACGAAAGTCACACC ((((((....)))..))),-7.84,56
GGGCACGCGAAAGCGCCC (((..(((....)))))),-16.2,58.7
GTTCTGCGAAAGCAAAC (((.(((....)))))),-13.5,36.9
GCTTCGGGAAACCGAAAC (.(((((....))))).),-15.4,40.2
GGAACCGAAAGGTACTCC ((((((....)))..))),-12.6,33.3
GACTTACGAAAGTAGGTC (((.(((....))).))),-27.5,49.3
GATCCTGCGCAGGATC ((((((....)))))),-53,59.3
GTCATAGGAAACTACGAC (((.(((....))).))),-16.5,30.8
GCTCCGCGAAAGCGTGGC ((..(((....)))..)),-15.7,50.1
GAGGACGGAAACGTTCTC (((.(((....))).))),-41.9,51.6
GATCAGTCGCTGATC ((((((...)))))),-29.6,49.8
GCTCATCGAAAGATAGC (((.(((....)))))),-26.3,42.3
GATCTGTACACAGATC ((((((....)))))),-37.4,54.6
GCTTGCGAAAGCAGCAGC ((((((....)))..))),-11.4,46.4
GCACCAACGAAAGTTTGC (((..(((....)))))),-13.5,27.9
GTCGAGGGAAACCTTGAC (((.(((....))).))),-38.5,48.7
GATCACTACGGTGATC ((((((....)))))),-37.9,58.7
GTTTGCCGAAAGGCGAAC (((.(((....))).))),-28.3,61.9
GGTCCTGGAAACAAGACC ((((.((....)).)))),-32.1,36.2
GATCCATATATGGATC ((((((....)))))),-44.1,55
CGACCCGGAAACGGCTCG (((.(((....))).))),-23.7,40.1
GCTTTCGAAAGAAAGAGC ((((((....)))..))),-19.7,43.5
GACAGCGAAAGCTCGTC ((((((....))).))),-19.6,50.5

Sequence,folding enthalpy [1] [kcal/mol],Tm [2] [°C]
GTGTTGGGAAACCAATGC (..((((....))))..),-25.2,38
GGTATTGGAAACGATACC (((((.(....).))))),-33.4,44.4
GCCTATGGAAACATAGAC (.(((((....))))).),-17.4,32.6
GCGAGATTCGC ((((...)))),-17.1,47.7
GACAACCGAAAGGTGGTC (((.(((....))).))),-35.3,59.2
GGGATTCGAAAGAACCC (((.(((....)))))),-25.5,47.1
CGTCCCGGAAACGGAACG (((.(((....))).))),-26.3,47.5
TGGATGAAAATCCA (((((....))))),-17.8,46.1
GATCGTTTAAACGATC ((((((....)))))),-48.9,56.1
GTCATGCGAAAGCACGAC (((.(((....))).))),-27.5,52.3
GCCTACGAAAGTATTGGC ((((((....)))..))),-20.5,43.4
CGAACACGGAAACGTTCG (((..(((....)))))),-32.4,42.7
CGACCGGAAACGGAATCG ((((((....)))..))),-14.3,35.7
GATCCGGGAAACCGAATC (((.(((....))).))),-24.5,38.2
GGTACAGGAAACTGTGTC (..((((....))))..),-17.6,28.9
GATCTCTCATGAGATC ((((((....)))))),-44.1,52.3
GTTACGGGAAACCATAAC ((((.((....)).)))),-15.6,30
GATCAAGCTTTGATC ((((((...)))))),-29.5,43.4
GATCGGGCAGCCGATC ((((((....)))))),-40.3,59.3
GCGGCACCCCGC ((((....)))),-24.8,53.8
GCCGTAACGAAAGTTGGC (((..(((....)))))),-20.9,49.4
GGACCTGGAAACAAGTCC ((((.((....)).)))),-23.5,38.7
GGTACCGAAAGGTGAACC ((((((....)))..))),-15.5,37.1

Sequence,folding enthalpy [1] [kcal/mol],Tm [2] [°C]
GCTTCAGCGAAAGCTAGC (((..(((....)))))),-9.89,41.2
GCAGTCGAAAGACCCTGC ((((((....)))..))),-17.3,33
GTGCGGCGAAAGCCACAC (((.(((....))).))),-29.2,62.1
GATCAGACTCCTGATC ((((((....)))))),-36.1,47.5
GATCAAGCCATTGATC ((((((....)))))),-48.9,50.5
GTAAACACGAAAGTGTAC (((..(((....)))))),-11.7,31.2
GATCTACATGTAGATC ((((((....)))))),-45.9,52.5
GGACATGAAAATGTCC ((((((....)))))),-34.7,61.7
GCTTGAGAAATCAAGC ((((((....)))))),-35.3,55.8
GGTGGTCGAAAGACGACC (((.(((....))).))),-38,56.8
GAATCACGAAAGTGTTC (((.(((....)))))),-15.5,39.3
TCAAGGAAACTTGA (((((....))))),-8.95,32
GCGGTGCGAAAGCTTCGC (((..((....))..))),-16.4,58.2
GGGTAAGGAAACTCACCC ((((.((....)).)))),-28.4,36.8
GATCGTTCACACGATC ((((((....)))))),-40.3,54.5
GGGAAAGGAAACTTCCCC (((.(((....))).))),-23.3,36.8
CGATGCGGAAACGCTTCG (((.(((....))).))),-41.7,53
GATCGAGGAATCGATC ((((((....)))))),-33.2,55.9
GCGGACGGAAACGTCCAC (.(((((....))))).),-12.2,51.1
GTGCTCGGAAACGAGTGC (..((((....))))..),-24.2,50.4
GCCGTCGAAAGACCAGGC ((((((....)))..))),-17.5,48.9
GTCACTACGAAAGTAGAC (((..(((....)))))),-10.2,28.3
GAGGCCGAAAGGCATCTC ((((((....)))..))),-17.1,68.4

Sequence,folding enthalpy [1] [kcal/mol],Tm [2] [°C]
GATCTTAGAAAGATC ((((((...)))))),-31.3,41.5
GGACTGCCGAAAGGCTCC (((..(((....)))))),-10.2,34.7
GGTGCGGCGAAAGCCACC (((..(((....)))))),-14,48.2
GAGTAAGGAAACCTACTC (((((.(....).))))),-26.6,33.2
GTGCGTGGAAACGCGTAC ((.((.(....).)).)),-10.9,42.7
GATCTACCATAGATC ((((((...)))))),-30.5,37.5
GATCGGTGCGCCGATC ((((((....)))))),-36.9,66.9
GCATCGGGAAACTGATGC (((((.(....).))))),-37.2,55.7
GCAGTGCGAAAGCCCGGC ((.(.((....)).).)),-18.4,45
GCGCATCGAAAGATTCGC (((.(((....))).))),-38.9,52.2
GATCGACCCTCGATC ((((((...)))))),-39.1,51.7
GCGTGGCGAAAGCTAAGC ((.(.((....)).).)),-23.3,58.3
GGACAAGGAAACCTGTCC (((((.(....).))))),-31.4,47.2
GACAGCGAAAGCTTCGTC ((((((....)))..))),-13,43.9
GACCGCGGAAACACGGTC (((((.(....).))))),-52,55.5
GCTTAAGGAAACTTAAGC (((((((....))))))),-39.6,53.2
GCTTAGCGAAAGCCAAGC ((((.((....)).)))),-22.1,53.5
GCGGTGCGAAAGCTACGC (((..((....))..))),-33.5,63.9
GTATTGGAAACAATAC ((((((....)))))),-26.9,46.5
GATCTTCCGAAAGATC ((((((....)))))),-29.7,43.2
CGAACCGGAAACGGGTCG (((.(((....))).))),-33.9,58.3
GTTATCGGAAACGATAAC (((((((....))))))),-46.2,57
GGGTTTCGAAAGAACCCC (((.(((....))).))),-26.1,51.3
